Compound activity: PubChem BioAssay, several laboratories
APP 5'UTR act – activates APP 5'UTR luciferase reporter; SH-SY5Y APP 5'UTR luciferase reporter, luminescence; zero percent = DMSO vehicle wells; activation, % at 2 µM; 190,000 compounds, 1% hits;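 active = activation above a set limit, based on mean plus 3 SD of controls, cut at about 140% in these data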
STAT1 inh – inhibitors of IFN-gamma induced STAT1 signaling | 200,000 compounds, 0.35% hits | inhibition, % at 5.5 µM | NIH 3T3 STAT1-luciferase reporter, luminescence | AID 920;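 active = inhibition above a set limit, the mean inhibition across all tested compounds plus 3 SD, cut at about 34% in these data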;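 also: 0% = IFN-gamma with DMSO and 100% = IFN-gamma with 300 µM nifuroxazide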
NF-kB neuron act – NF-kB expression increase, human neuronal cells. fold change at 12.5 µM. 190,000 compounds, 1.6% hits. NF-kB reporter expression; hits give high values. AID 1239; in the data active = fold change above about 3.3
STAT1 activator – activators of IFN-gamma induced STAT1 signaling; 200,000 compounds, 2.6% hits; NIH 3T3 STAT1-luciferase reporter, luminescence; 100% = IFN-gamma alone, no compound; activation (% of control), % at 5.5 µM;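 active = activation above the screen-wide mean activation plus 3 SD, cut at about 130% in these data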;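 also: raw ratio to IFN-gamma control signal so 100% means no change and 0% no light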
STAT3 act – STAT3 signaling activation; U3A cells, IL-6 STAT3-luciferase reporter, luminescence; 100% = signal with IL-6 EC80 alone; activation (% of control), % at 5.6 µM; 190,000 compounds, 0.91% hits;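 active = activation above the screen-wide mean of compound activation plus 3 SD, cut at about 130% in these data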;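 also: 0% = background luminescence of wells with medium and substrate only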
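Material: STAT3-luciferase reporter U3A cells; Probe or stimulus: IL-6 (33 ng/mL); Incubation: compound pre-incubation 1 h before IL-6, then 6 h stimulation at 37 °C; Technique: luminescence from STAT3-driven luciferase reporter; Evaluation: % activation versus median of IL-6-stimulated wells; Controls: IL-6-only high control.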
Pf gamet viab – P. falciparum stage V gametocyte viability inhibition; inhibition, % at 10.9 µM; P. falciparum stage V gametocytes, ATP luminescence, 24 h; AID 743093; 150,000 compounds, 0.065% hits;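 active = inhibition above the mean plus 3 SD of compounds within the control limits, set per campaign, cut at about 38% in these data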;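 also: 0% = DMSO wells and 100% = medium only without gametocytes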
* marks the source's active call; other numbers are inactive results; x = no result given. Hits are enriched below; roughly 3.9% of the tested compounds scored in any of these assays.

SMILES | APP 5'UTR act | STAT1 inh | NF-kB neuron act | STAT1 activator | STAT3 act | Pf gamet viab
CCN(CC)c1ccc(/C=C2/C(=O)c3ccc(C(=O)O)cc3C2=O)cc1 | 6.8 | -33.2 | 2.48 | 129.5* | 106.4 | 11.8
CCCOc1ccc(C(=O)CCN2CCN(C(=O)OCC)CC2)cc1 | -0.1 | 1.3 | 1.27 | 96.9 | 96.2 | 11.8
CCN(CC)c1ccc(S(=O)(=O)N2CCOCC2)cc1NC(=O)CN1CCN(Cc2ccccc2)CC1 | x | x | x | x | x | -0.8
O=C(Nc1ccn(Cc2ccccc2)n1)c1ccc2c(c1)OCO2 | 42.5 | -24.8 | 1.76 | 123.1 | 108.0 | 10.1
COc1ccc(NC(=O)c2sccc2C)cn1 | 23.3 | -23.1 | 1.85 | 119.1 | 86.1 | -1.1
O=C(c1ccccc1)c1ccccc1C(=O)N1CCCC1 | 4.5 | 4.0 | 6.37* | 91.3 | 96.4 | -1.1
O=C(O)c1cc(N/N=C/c2ccc3c(c2)OCO3)ccc1Cl | 121.0 | 18.7 | 1.05 | 81.7 | 121.6 | 12.1
CCOc1ccc(OCc2cccc(C(=O)N3CCOCC3)c2)cc1 | -47.8 | 82.2* | 3.43* | 24.3 | 16.6 | x
COc1ccc(-c2cc(C(=O)N3CCN(Cc4ccccc4)CC3)no2)cc1OC | -0.9 | -8.8 | 0.88 | 107.1 | 109.5 | x
COc1cc(NC(=O)CC(C)C)ccc1NC(=O)c1ccco1 | 97.0 | -45.2 | x | 141.3* | 89.7 | 11.4
O=C(Nc1nc2c(s1)CCCC2)C1COc2ccccc2O1 (stereo not given) | 147.3* | 20.0 | 1.92 | 82.1 | 43.4 | x
O=C1CCn2nc(-c3ccc(Cl)cc3)cc2N1 | 63.6 | -37.5 | 2.73 | 136.2* | 110.7 | x
Cc1nnc(-n2ncc(C#N)c2N)c2nn(-c3ccccc3F)c(C)c12 | -4.6 | 3.0 | x | 97.6 | 97.2 | x
CC(C)NC(=O)N(C)C[C@H]1Oc2ccc(NS(=O)(=O)c3ccccc3)cc2C(=O)N([C@H](C)CO)C[C@@H]1C | x | x | x | x | x | 6.3
CCOC(=O)N1CCN(C(=O)CSCc2ccc(Cl)cc2)CC1 | 23.0 | -2.4 | 1.28 | 102.2 | 98.3 | 15.2
O=c1sc(N2CCN(c3ccc(F)cc3)CC2)nc2ccsc12 | 14.8 | -25.3 | 1.44 | 122.9 | 115.7 | x
COC(=O)c1ccc(-c2ccc(/C=N/N3C(=O)C4C5C=CC(CC5)C4C3=O)o2)cc1 (stereo not given) | 58.0 | -37.2 | 1.52 | 132.1* | 108.1 | -7.7
NNC(=O)c1csc(-c2ccc(C(F)(F)F)cc2Cl)n1 | x | x | x | x | x | 8.3
COc1ccc(/C(N)=N/OC(=O)CSc2ccccc2)cc1 | 98.2 | -17.6 | 5.26* | 116.3 | 96.7 | 3.0
O=C(NCCc1ccccc1)C(=O)NCC1CCNCC1 | -0.9 | 1.8 | 1.08 | 96.5 | 94.5 | x
CN=C(C)/C(C(=O)OC)=C(/O)c1c(F)cccc1F | x | x | x | x | x | -0.4
O=C(N/N=C/C(Cl)=C/c1ccccc1)c1ccncc1 | -2.0 | 0.1 | 1.55 | 100.5 | 91.5 | 1.0
CCNC(=S)N/N=C/c1ccc(OCC(=O)Nc2ccc(C)cc2)cc1 | 1.3 | 2.5 | 0.98 | 97.7 | 92.9 | x
Fc1cccc(-c2cc3nc4c(c(N5CCOCC5)n3n2)CCCC4)c1 | 13.8 | -7.6 | 0.54 | 108.5 | 100.1 | x
Nc1ccc(-c2nc3cc(N)ccc3s2)cc1 | 185.5* | 1.4 | 5.34* | 98.6 | 85.6 | x
SMILES | APP 5'UTR act | STAT1 inh | NF-kB neuron act | STAT1 activator | STAT3 act | Pf gamet viab
CCOC(=O)N1CCN(C(=O)CSCc2ccccc2)CC1 | 54.8 | -33.5 | 1.64 | 129.8* | 108.4 | x
Cc1ccc(-c2ccnc(-c3ccc(O)cc3)n2)cc1 | 43.6 | -45.6 | 1.54 | 142.3* | 89.0 | -13.2
CC(=O)Nc1cc(C(=O)OCC(=O)c2ccc(C)cc2)ccc1C | 16.8 | -46.1 | 3.9* | 143.4* | 122.1 | -8.6
CC(=O)c1ccc(NC(=S)N2CCCC(CO)C2)cc1 (stereo not given) | 25.0 | -15.3 | 2.38 | 113.9 | 90.6 | -4.9
C=CS(=O)(=O)c1sc(Cl)c(N2CCOCC2)c1[N+](=O)[O-] | -31.4 | -33.2 | 1.11 | 128.7* | 92.1 | 17.0
CCc1ccc(OCCNC(=O)c2ccccc2SCc2ccccc2)cc1 | 0.2 | 5.6 | 0.66 | 95.0 | 133.7* | 3.4
Cc1ccc2nc(-c3cccc(N)c3)[nH]c2c1 | 97.5 | 7.4 | 4.8* | 93.2 | 47.3 | x
O=C1/C(=C/c2ccccn2)COc2ccccc21 | -4.8 | 3.0 | 1.32 | 96.2 | 97.6 | 16.8
Cc1nonc1CC(=O)N1CCCC(C(=O)c2cccc(C(F)(F)F)c2)C1 (stereo not given) | 2.6 | -1.1 | 1 | 99.0 | 86.3 | 10.6
Cc1ccc2nc(NC(=O)c3ccc4ncsc4c3)sc2c1 | 172.2* | -52.9 | 4.12* | 147.4* | 103.9 | x
Cc1ccc(OCCSc2nc(N)cc(N)n2)cc1 | 74.3 | -43.4 | 2.53 | 137.5* | 100.7 | -21.3
CCN(CC)S(=O)(=O)c1ccc(=O)[nH]c1 | 22.3 | 2.1 | 1.09 | 97.7 | 102.4 | -10.3
COc1nc(C)ccc1-c1noc(-c2ccco2)n1 | 181.9* | -33.4 | 4.6* | 140.3* | 80.0 | x
Clc1ccc(OCCSc2ncccn2)c(Br)c1 | 174.2* | -51.9 | 0.99 | 143.5* | 91.8 | x
CCOC(=O)c1c(C)nc(C)c(C(=O)OCC)c1-c1ccco1 | x | x | x | x | x | 5.3
COc1cccc(CNc2cnc3ccccc3c2)c1O | 93.3 | 6.4 | 7.56* | 95.3 | 73.2 | x
Cc1nnc(NC(=O)c2cccc(NC(=O)C(C)C)c2)s1 | 9.0 | -8.8 | 1.53 | 107.9 | 105.2 | x
Cc1ccnc(NS(=O)(=O)c2ccc(NC(=O)c3ccc4c(c3)OCCO4)cc2)n1 | 23.3 | 6.4 | 1.03 | 92.2 | 98.8 | 4.7
Nc1nc(CSc2n[nH]c(-c3ccccc3)n2)nc(Nc2ccccc2)n1 | 5.8 | 5.0 | 0.62 | 95.9 | 77.7 | x
COc1ccc(-c2ccc3oc(-c4ccsc4)cc(=O)c3c2)cn1 | x | x | x | x | x | 21.8
CCc1ccc(NC(=S)N2CCCC(C(F)(F)F)C2)cc1 (stereo not given) | 20.6 | 1.2 | 1.25 | 97.0 | 90.8 | -17.0
c1csc(-c2cn3ccc4ccccc4c3n2)c1 | 106.5 | -49.3 | 4.68* | 143.7* | 171.2* | -21.8
N/C(=N\OC(=O)Cc1cccc2ccccc12)c1ccccn1 | 109.4 | -24.9 | 6.14* | 123.0 | 106.6 | x
O=C(Nc1cnc2ccccc2c1)c1ccncc1 | 132.6 | -32.5 | 3.48* | 129.5* | 97.1 | x
COc1cc(OC)cc(C(=O)NCCCCc2ccccc2)c1 | x | x | x | x | x | -13.5
SMILES | APP 5'UTR act | STAT1 inh | NF-kB neuron act | STAT1 activator | STAT3 act | Pf gamet viab
CCc1nnc(NS(=O)(=O)c2ccc(NC(=O)Nc3ccc(OC)cc3)cc2)s1 | x | x | x | x | x | 10.9
CSc1nc2ccccc2s1 | 8.1 | 0.3 | 1.07 | 99.7 | 98.0 | x
NC(=O)c1ccccc1N/C=C/C(=O)c1ccc(Cl)cc1Cl | 174.1* | -22.8 | 5.89* | 120.8 | 48.8 | 4.5
COc1ccc(CCC(=O)N2CCc3ccccc32)cc1 | 37.4 | -35.8 | 2.16 | 132.7* | 84.4 | x
Oc1csc(Cc2nc(-c3ccccc3F)cs2)n1 | 18.2 | -48.8 | 1.9 | 143.7* | 105.9 | -1.6
O=C(O)C1CN(C(=O)c2cccc(Br)c2)C1 | 9.4 | 0.9 | 1.15 | 98.4 | 88.4 | -5.0
CC(C)c1cc(C(=O)N/N=C/c2cccnc2)n[nH]1 | 8.5 | -6.2 | 1 | 105.6 | 106.0 | -18.9
CC(=O)OCC1(C)CN(c2ccccc2)NC1=O (stereo not given) | -5.8 | -8.6 | 1.09 | 107.3 | 104.1 | -4.4
CCCN1C(=O)N(c2cccc(C)c2)C(C)(O)CC1(C)C (stereo not given) | x | x | x | x | x | -2.7
